For one data set, the target named is T1, Histone deacetylase 8 (Homo sapiens, UniProt Q9BY41).
T1 sequence (Q9BY41 whole entry): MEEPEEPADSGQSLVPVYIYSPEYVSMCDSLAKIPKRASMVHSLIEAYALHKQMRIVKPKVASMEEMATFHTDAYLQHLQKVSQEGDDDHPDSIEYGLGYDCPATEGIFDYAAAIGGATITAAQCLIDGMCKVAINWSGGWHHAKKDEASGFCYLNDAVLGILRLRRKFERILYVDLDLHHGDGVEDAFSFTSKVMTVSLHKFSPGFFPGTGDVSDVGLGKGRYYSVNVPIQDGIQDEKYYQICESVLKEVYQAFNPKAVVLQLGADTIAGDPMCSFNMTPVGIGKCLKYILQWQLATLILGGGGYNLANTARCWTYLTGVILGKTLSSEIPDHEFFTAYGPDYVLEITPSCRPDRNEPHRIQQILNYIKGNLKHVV
Description: Inhibition of recombinant human HDAC8 expressed in SF9 baculoviral system using FAM-labeled acetylated peptide as substrate by EMSA. In outline: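 Full-length recombinant human enzyme from an Sf9 baculovirus system, in 100 mM HEPES pH 7.5 with 25 mM KCl, 0.1% BSA, 0.01% Triton X-100 and 1% DMSO. Final enzyme was 0.5 nM for HDAC3, 60 nM for HDAC6 and 5.0 nM for HDAC8. FAM-acetylated peptide was 1 μM. The read-out was product/(substrate+product) by microfluidic mobility shift, with inhibition set against DMSO and no-enzyme controls (quadruplicate). Compounds were tested at 12 threefold-spaced concentrations, and IC50 came from a four-parameter sigmoid fit.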
(In general: A gel shift assay detects complexes by their altered migration in electrophoresis.)

The target of data set [1] is Histone deacetylase 8 (Homo sapiens) (UniProt Q9BY41). Description: Inhibition of recombinant human HDAC8 expressed in SF9 baculoviral system at 10 uM using FAM-labeled acetylated peptide as substrate by EMSA relative to control. In outline:
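Single-point screen at 10 μM compound, using full-length recombinant human enzyme expressed in Sf9 cells. Buffer was HEPES pH 7.5 with KCl, BSA and Triton X-100, and 1% DMSO. Final enzyme was 0.5 nM for HDAC3, 60 nM for HDAC6 and 5.0 nM for HDAC8, with 1 μM FAM-acetylated peptide. Percent inhibition was derived from the product sum ratio relative to DMSO-only (0%) and no-enzyme (100%) controls.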

The next data set deals with PC-3. Briefly: Cytotoxicity against human PC3 cells at 50 uM after 72 hrs by CellTiter-Blue assay. Type of data set: functional, cell-based. In general terms: Resazurin is reduced to fluorescent resorufin, in cell work by metabolically active cells.
The nature of data set [2]: Cytotoxicity against human MRC9 cells at 50 uM after 72 hrs by CellTiter-Blue assay. It counts as cell-based. In outline:
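Cells in 10% FBS medium, 10 000 cells/well, treated 24 h after plating. Twofold dilution series from a 50.0 μM top dose to 0.097656 μM, in triplicate, 0.5% DMSO vehicle. 72 h at 37 °C, 5% CO2. CellTiter-Blue for 1–4 h, fluorescence 560/590 nm. IC50 by nonlinear regression.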

In data set [3] the target is Signal transducer and activator of transcription 5B (Homo sapiens) (UniProt P51692). Description: Inhibition of STAT5b phosphorylation at Y694 in human MV4-11 cells at 10 uM after 5 hrs by Western blot method. It counts as cell-based. Summed up: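 Run on 4–15% SDS-PAGE and transferred to PVDF. Primary antibodies 1:1000 overnight at 4 °C, HRP or fluorescent secondary 1:5000, ECL detection, β-actin loading control.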
Sequence of Signal transducer and activator of transcription 5B (Homo sapiens) (P51692 whole entry): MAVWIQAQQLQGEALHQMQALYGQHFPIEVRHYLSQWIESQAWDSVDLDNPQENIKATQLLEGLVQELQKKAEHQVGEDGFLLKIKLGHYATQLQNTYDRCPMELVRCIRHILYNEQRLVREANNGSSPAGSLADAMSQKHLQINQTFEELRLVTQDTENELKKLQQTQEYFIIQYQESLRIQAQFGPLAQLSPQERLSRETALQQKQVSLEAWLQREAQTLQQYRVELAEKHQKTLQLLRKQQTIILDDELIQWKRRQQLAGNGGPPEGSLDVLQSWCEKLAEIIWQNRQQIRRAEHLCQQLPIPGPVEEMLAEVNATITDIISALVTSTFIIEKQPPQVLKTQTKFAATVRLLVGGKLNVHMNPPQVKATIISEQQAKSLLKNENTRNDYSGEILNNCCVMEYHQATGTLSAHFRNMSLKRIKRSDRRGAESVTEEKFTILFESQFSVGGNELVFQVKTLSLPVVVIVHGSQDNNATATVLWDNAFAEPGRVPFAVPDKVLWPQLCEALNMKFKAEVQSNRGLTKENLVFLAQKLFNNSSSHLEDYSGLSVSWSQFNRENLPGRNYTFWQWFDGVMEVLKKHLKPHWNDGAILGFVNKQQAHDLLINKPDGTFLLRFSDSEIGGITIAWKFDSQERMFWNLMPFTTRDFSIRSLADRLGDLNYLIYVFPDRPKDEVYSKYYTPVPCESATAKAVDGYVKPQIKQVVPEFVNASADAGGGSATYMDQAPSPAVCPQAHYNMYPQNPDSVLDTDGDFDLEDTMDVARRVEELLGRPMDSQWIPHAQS

Data set [4] is described as follows: Drug uptake in NSG mouse serum at 20 mg/kg, ip administered as single dose and measured at 1 hr by HPLC-MS/MS analysis. Type of data set: ADME, organism-based. The settings on record: read-out: Drug uptake. Summed up:
(§1)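 NSG mice given a single 20 mg/kg IP dose in Cremophor EL/EtOH (1:1, 4% final volume)/sterile saline. Tail-vein blood at 0.5, 1, 2, 4, 8 and 24 h, n = 2. Drug quantified in serum/plasma. Half-life and clearance calculated assuming 100% bioavailability.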

For data set [5], the system named is Pa03C. Description: Cytotoxicity against human Pa03C monolayer cells assessed as reduction in tumor spheroid intensity after 72 hrs by Alamar Blue assay. Type of data set: functional, cell-based. Summed up:
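Monolayer proliferation of STR-authenticated, mycoplasma-checked patient-derived PDAC lines and mouse KPC cells. Plated at 2000 cells/well, treated 72 h, read by alamarBlue. At least triplicate, n = 3–5.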

In data set [6] the test system is Pa03C. Briefly: Cytotoxicity against human Pa03C cells assessed as reduction in tumor spheroid area after 72 hrs by Alamar Blue assay. It counts as functional, cell-based. In outline: (§2)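 3D spheroids of patient-derived PDAC cells (tomato red) alone or with CAF19 cells, plus CAF cultures. Imaging read-outs: area is the μ2 of objects above a tomato red intensity threshold; intensity is summed red or green pixel fluorescence after background removal. n = 3–5.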

Data set [7] in a line: Cytotoxicity against human […] cells assessed as reduction in tumor spheroid area after 72 hrs by Alamar Blue assay. It counts as cell-based. In outline: as §2
The nature of data set [8]: Antitumor activity against mouse KPC cells allografted in immunocompetent C57BI/6 mouse assessed as mean survival time at 50 mg/kg, ip administered daily for 5 days per week for 1 month starting on day 7 post implantation (reference value: 29.5 days). Type of data set: functional.
A short description of data set [9]: Half life in NSG mouse at 20 mg/kg, ip administered as single dose by HPLC-MS/MS analysis. Type of data set: ADME, organism-based. Particulars: in vivo. In outline:
as §1

Activity calls are given as the source filed them. A value given as a limit tells only on which side of the number the result lay.

With `CC(C)(C)c1ccc(CN(C(=O)CN(Cc2c(F)c(F)c(F)c(F)c2F)S(=O)(=O)c2ccc(F)cc2)c2ccc(C(=O)NO)cc2)cc1`, the IC50 (usually the point on the concentration scale where inhibition reaches its midpoint) on Histone deacetylase 8 was greater than 1 µM; with Pa03C [5], 3.4 µM; in the data set on Pa03C [6], 1.22 µM; in data set [7] it was 4.7 to 7.8 µM. Besides, the inhibition – broadly, how much of the control response was suppressed – in data set [1] is 94%. For the same compound, in the data set on PC-3, the result was Active. Besides, in data set [2], the Activity result was “Non-Toxic”. Moreover, in [3], the inhibition result is “inactive”. For the same compound, the concentration at 1 h in data set [4] is 5400 ng/mL. Further, the MST in data set [8] was determined as 36.5 days. Also, the half-life (in general, the time in which the quantity being followed falls by half) in [9] was 5 h.

Source of the values: ChEMBL document CHEMBL4400543, “Identification and Characterization of AES-135, a Hydroxamic Acid-Based HDAC Inhibitor That Prolongs Survival in an Orthotopic Mouse Model of Pancreatic Cancer” (J Med Chem, 2019).
